Results from ChEMBL document CHEMBL1124476, “1-(2-aminoethyl)-6-aryl-4H- [1,2,4]triazolo[4,3-a][1,4]benzodiazepines with diuretic and natriuretic activity” (J Med Chem, 1989).

Legend:
[1] = tested on: Rattus norvegicus; test: Mean excretion of potassium in conscious rats at a dose of 100 mg/kg given orally; assay type: ADME, organism-based; set-up: dose 100 mg/kg, route oral; conditions: in vivo, po
Method in brief: (§1)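 Secondary dose-response in male Sprague-Dawley rats (~160 g), fasted and hydrated as in the primary screen. Oral gavage at 0.3-100 mg/kg in 25 mL/kg saline/0.5% CMC, three cages of two rats per dose. Urine collected 5 h; Na, K, Cl, HCO3 measured. Values are mean excretion (mequiv), compared with controls at P < 0.05.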

[2] = tested on: Canis familiaris; test: Effect of compound on glomerular filtration rate after infusion with 10 mg/kg/hr fose into renal artery of anesthetized dogs; assay type: ADME, organism-based, Canis lupus familiaris; conditions: dog, in vivo
Method in brief: (§2)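 Anesthetized dogs; drug added to saline pumped at 0.3 mL/min through a needle into one renal artery, contralateral kidney as control. 10 mg/kg per h, with 30-60 min stabilization first. Urine volume and GFR (inulin clearance) taken before and after infusion; means ± SEM in mL/min, N = 5, P < 0.05.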

[3] = tested on: Rattus norvegicus; test: Mean excretion of sodium in conscious rats at a dose of 0.3 mg/kg given orally; assay type: ADME, organism-based; set-up: dose 0.3 mg/kg, route oral; conditions: in vivo, po
Method in brief: (§3)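 Male Sprague-Dawley rats, about 160 g, fasted 24 h and water withheld 1 1/2 h beforehand; food and water withheld during the test. Dosing by gavage with 25 mL/kg 0.9% saline containing 0.5% (carboxymethyl)cellulose, agent dissolved or suspended. Three cages of two rats each per dose, held in metabolism cages. Urine collected over 5 h. Volume given in mL, Na+ in mequiv. Significance versus control at P < 0.05.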

[4] = tested on: Rattus norvegicus; test: Mean excretion of chloride in conscious rats at a dose of 100 mg/kg given orally; assay type: ADME, organism-based; set-up: dose 100 mg/kg, route oral; conditions: in vivo, po; method in brief: as §1
[5] = Diuretic activity at 40 mg/kg (screening dose-90.5 umol/kg) in […] in a two stage experiment; T/C1.2 = urine vol of treated rats / urine vol of control rats; assay type: functional
Method in brief: (§4)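 40 mg/kg given by gavage in 25 mL/kg 0.9% saline with 0.5% (carboxymethyl)cellulose. Four rats per agent, two per metabolism cage; 20 controls; 5 h urine. T/C = treated/control urine volume. Stage-1 T/C of 1.66 or more leads to stage 2; product T/C1·T/C2 of 3.34 or more counts as active.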

[6] = species: Rattus norvegicus; test: […]; assay type: ADME, organism-based, Urine; set-up: dose 3 mg/kg, route oral; conditions: in vivo, po, 3 mg/kg; method in brief: as §3
[7] = tested on: Rattus norvegicus; test: Mean excretion of sodium in conscious rats at a dose of 3.0 mg/kg given orally; assay type: ADME, organism-based; set-up: dose 3 mg/kg, route oral; conditions: in vivo, po; method in brief: as §3
[8] = tested on: Rattus norvegicus; test: Mean excretion of sodium in conscious rats at a dose of 10 mg/kg given orally; assay type: ADME, organism-based; set-up: dose 10 mg/kg, route oral; conditions: in vivo, po; method in brief: as §3
[9] = species: Rattus norvegicus; test: […]; assay type: ADME, organism-based, Urine; set-up: dose 1 mg/kg, route oral; conditions: in vivo, po, 1 mg/kg
Method in brief: (§5)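 Dose-response test in male Sprague-Dawley rats of about 160 g, fasted 24 h, with water withheld 1½ h before and during the test. Each rat got a single gavage of 25 mL/kg 0.9% saline with 0.5% carboxymethylcellulose carrying the agent (0.3–100 mg/kg range). Rats were housed two per metabolism cage, and urine was collected for 5 h. Mean urine volume (mL) was compared with controls (P < 0.05).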

[10] = tested on: Canis familiaris; test: Effect of compound on urinary volume before infusion with 10 mg/kg/hr fose into renal artery of anesthetized dogs; assay type: ADME, organism-based, Canis lupus familiaris, Urine; conditions: dog, in vivo; method in brief: as §2
[11] = species: Rattus norvegicus; test: […]; assay type: ADME, organism-based, Urine; set-up: dose 0.3 mg/kg, route oral; conditions: in vivo, po, 0.3 mg/kg; method in brief: as §5
[12] = tested on: Rattus norvegicus; test: Mean excretion of sodium in conscious rats at a dose of 30 mg/kg given orally; assay type: ADME, organism-based; set-up: dose 30 mg/kg, route oral; conditions: in vivo, po; method in brief: as §3
[13] = tested on: Rattus norvegicus; test: Mean excretion of potassium in conscious rats at a dose of 0.3 mg/kg given orally; assay type: ADME, organism-based; set-up: dose 0.3 mg/kg, route oral; conditions: in vivo, po; method in brief: as §1
[14] = species: Rattus norvegicus; test: […]; assay type: ADME, organism-based, Urine; set-up: dose 10 mg/kg, route oral; conditions: in vivo, po, 10 mg/kg; method in brief: as §3
[15] = tested on: Rattus norvegicus; test: Mean excretion of […] in conscious rats at a dose of 1.0 mg/kg given orally; assay type: ADME, organism-based; set-up: dose 1 mg/kg, route oral; conditions: in vivo, po; method in brief: as §3
[16] = tested on: Rattus norvegicus; test: Mean excretion of chloride in conscious rats at a dose of 30 mg/kg given orally; assay type: ADME, organism-based; set-up: dose 30 mg/kg, route oral; conditions: in vivo, po; method in brief: as §1
[17] = species: Rattus norvegicus; test: […]; assay type: ADME, organism-based, Urine; set-up: dose 100 mg/kg, route oral; conditions: in vivo, po, 100 mg/kg; method in brief: as §3
[18] = tested on: Rattus norvegicus; test: Mean excretion of potassium in conscious rats at a dose of 1.0 mg/kg given orally; assay type: ADME, organism-based; set-up: dose 1 mg/kg, route oral; conditions: in vivo, po; method in brief: as §1
[19] = tested on: Rattus norvegicus; test: Mean excretion of chloride in conscious rats at a dose of 10 mg/kg given orally; assay type: ADME, organism-based; set-up: dose 10 mg/kg, route oral; conditions: in vivo, po; method in brief: as §1
[20] = tested on: Rattus norvegicus; test: Mean excretion of potassium in conscious rats at a dose of 3.0 mg/kg given orally; assay type: ADME, organism-based; set-up: dose 3 mg/kg, route oral; conditions: in vivo, po; method in brief: as §1
[21] = tested on: Rattus norvegicus; test: Mean excretion of potassium in conscious rats at a dose of 30 mg/kg given orally; assay type: ADME, organism-based; set-up: dose 30 mg/kg, route oral; conditions: in vivo, po; method in brief: as §1
[22] = tested on: Canis familiaris; test: Effect of compound on glomerular filtration rate before infusion with 10 mg/kg/hr fose into renal artery of anesthetized dogs; assay type: ADME, organism-based, Canis lupus familiaris; conditions: dog, in vivo; method in brief: as §2
[23] = species: Rattus norvegicus; test: […]; assay type: ADME, organism-based, Urine; set-up: dose 30 mg/kg, route oral; conditions: in vivo, po, 30 mg/kg; method in brief: as §3
[24] = tested on: Rattus norvegicus; test: Mean excretion of Cl- in conscious rats at a dose of 0.3 mg/kg given orally; assay type: ADME, organism-based, Urine; set-up: dose 0.3 mg/kg, route oral; conditions: in vivo, po; method in brief: as §5
[25] = Diuretic activity at 40 mg/kg (screening dose-90.5 umol/kg) in […] in a one stage experiment; T/C = urine vol of treated rats / urine vol of control rats; assay type: functional; method in brief: as §4
[26] = tested on: Rattus norvegicus; test: Mean excretion of potassium in conscious rats at a dose of 10 mg/kg given orally; assay type: ADME, organism-based; set-up: dose 10 mg/kg, route oral; conditions: in vivo, po; method in brief: as §1
[27] = tested on: Rattus norvegicus; test: Mean excretion of sodium in conscious rats at a dose of 100 mg/kg given orally; assay type: ADME, organism-based; set-up: dose 100 mg/kg, route oral; conditions: in vivo, po; method in brief: as §3
[28] = tested on: Canis familiaris; test: Effect of compound on urinary volume after infusion with 10 mg/kg/hr fose into renal artery of anesthetized dogs; assay type: ADME, organism-based, Canis lupus familiaris, Urine; conditions: dog, in vivo; method in brief: as §2
[29] = tested on: Rattus norvegicus; test: Mean excretion of chloride in conscious rats at a dose of 1.0 mg/kg given orally; assay type: ADME, organism-based; set-up: dose 1 mg/kg, route oral; conditions: in vivo, po; method in brief: as §1
[30] = tested on: Rattus norvegicus; test: Mean excretion of chloride in conscious rats at a dose of 3.0 mg/kg given orally; assay type: ADME, organism-based; set-up: dose 3 mg/kg, route oral; conditions: in vivo, po; method in brief: as §1
[31] = Diuretic activity at 40 mg/kg (screening dose-82.2 umol/kg) in […] in a one stage experiment; T/C = urine vol of treated rats / urine vol of control rats; assay type: functional; method in brief: as §4
[32] = Diuretic activity at 40 mg/kg (screening dose-82.2 umol/kg) in […] in a two stage experiment; T/C1.2 = urine vol of treated rats / urine vol of control rats; assay type: functional; method in brief: as §4
[33] = Diuretic activity at 40 mg/kg (screening dose-68.7 umol/kg) in […] in a one stage experiment; T/C = urine vol of treated rats / urine vol of control rats; assay type: functional; method in brief: as §4
[34] = Diuretic activity at 40 mg/kg (screening dose-68.7 umol/kg) in […] in a two stage experiment; T/C1.2 = urine vol of treated rats / urine vol of control rats; assay type: functional; method in brief: as §4
[35] = Diuretic activity at 40 mg/kg (screening dose-73.8 umol/kg) in […] in a one stage experiment; T/C = urine vol of treated rats / urine vol of control rats; assay type: functional; method in brief: as §4
[36] = Diuretic activity at 40 mg/kg (screening dose-73.8 umol/kg) in […] in a two stage experiment; T/C1.2 = urine vol of treated rats / urine vol of control rats; assay type: functional; method in brief: as §4

SMILES | Mean excretion of K+ [1] | Mean excretion of Na+ [3] | Mean excretion of Cl- [4] | Mean urine volume [6] | Mean excretion of Na+ [7] | Mean excretion of Na+ [8] | Mean urine volume [9] | Mean urine volume [11] | Mean excretion of Na+ [12] | Mean excretion of K+ [13] | Mean urine volume [14] | Mean excretion of Na+ [15] | Mean excretion of Cl- [16] | Mean urine volume [17] | Mean excretion of K+ [18] | Mean excretion of Cl- [19] | Mean excretion of K+ [20] | Mean excretion of K+ [21] | Mean urine volume [23] | Mean excretion of Cl- [24] | also measured
CN(C)CC(c1ccccc1)c1nnc2n1-c1ccc(Cl)cc1C(c1ccccc1)=NC2 (stereo not drawn) | 0.27 m equiv | 0.74 m equiv | 1.26 m equiv | 5.36 mL | 0.82 m equiv | 1.15 m equiv | 4.47 mL | 4.15 mL | 1.8 m equiv | 0.25 m equiv | 6.7 mL | 0.81 m equiv | 1.72 m equiv | 9.54 mL | 0.25 m equiv | 1.16 m equiv | 0.22 m equiv | 0.27 m equiv | 12 mL | 0.73 m equiv | GFR [2]: 18 mL/min; T/C 1.2 [5]: 5.27; Urinary volume [10]: 0.2 mL/min; GFR [22]: 23 mL/min; T/C 1 [25]: 2.1; Mean excretion of K+ [26]: 0.22 m equiv; Mean excretion of Na+ [27]: 1.51 m equiv; Urinary volume [28]: 0.9 mL/min; Mean excretion of Cl- [29]: 0.81 m equiv; Mean excretion of Cl- [30]: 0.89 m equiv
CN(C)CC(c1ccccc1)c1nnc2n1-c1ccc(Br)cc1C(c1ccccc1)=NC2 (stereo not drawn) | 0.15 m equiv | 0.63 m equiv | 1.01 m equiv | 3.4 mL | 0.53 m equiv | 0.74 m equiv | 3.59 mL | 4.29 mL | 1.18 m equiv | 0.24 m equiv | 5.1 mL | 0.64 m equiv | 1.16 m equiv | 7.74 mL | 0.21 m equiv | 0.78 m equiv | 0.17 m equiv | 0.17 m equiv | 8.5 mL | 0.72 m equiv | T/C 1 [31]: 2.17; T/C 1.2 [32]: 4.73; Mean excretion of K+ [26]: 0.17 m equiv; Mean excretion of Na+ [27]: 1.16 m equiv; Mean excretion of Cl- [29]: 0.62 m equiv; Mean excretion of Cl- [30]: 0.6 m equiv
CN(C)CCc1nnc2n1-c1ccc(Br)cc1C(c1ccccc1)=NC2 | 0.27 m equiv | 0.66 m equiv | 1.42 m equiv | 5.97 mL | 0.78 m equiv | 0.68 m equiv | 4.38 mL | 3.99 mL | 1 m equiv | 0.25 m equiv | 5.9 mL | 0.65 m equiv | 0.94 m equiv | 13 mL | 0.23 m equiv | 0.74 m equiv | 0.23 m equiv | 0.16 m equiv | 8.44 mL | 0.66 m equiv | T/C 1 [33]: 2.98; T/C 1.2 [34]: 7.84; Mean excretion of K+ [26]: 0.21 m equiv; Mean excretion of Na+ [27]: 1.57 m equiv; Mean excretion of Cl- [29]: 0.65 m equiv; Mean excretion of Cl- [30]: 0.82 m equiv
I.NCC(c1ccccc1)c1nnc2n1-c1ccc(Cl)cc1C(c1ccccc1)=NC2 (stereo not drawn) | 0.27 m equiv | 0.77 m equiv | 1.57 m equiv | 3.92 mL | 0.69 m equiv | 1.08 m equiv | 4.45 mL | 4.34 mL | 2.01 m equiv | 0.28 m equiv | 6.21 mL | 0.76 m equiv | 1.72 m equiv | 8.43 mL | 0.32 m equiv | 1.09 m equiv | 0.22 m equiv | 0.28 m equiv | 10.47 mL | 0.81 m equiv | T/C 1 [35]: 2.53; Mean excretion of K+ [26]: 0.27 m equiv; Mean excretion of Na+ [27]: 1.63 m equiv; Mean excretion of Cl- [29]: 0.79 m equiv; T/C 1.2 [36]: 5.92; Mean excretion of Cl- [30]: 0.73 m equiv
